The source made the active and inactive calls. The calls are words filed in the database; no cut-off is given here.
Experiments:
Trypanosoma cruzi [1] = experiment: Antiparasitic activity against bloodstream trypomastigote stage of Trypanosoma cruzi Y assessed as parasite viability after 24 hrs by Neubauer chamber analysis; format: functional, organism-based
Method in brief: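 Y strain bloodstream trypomastigotes were harvested from infected LLC-MK2 cell supernatants. They were exposed to compounds at five concentrations for 24 h at 37 °C, 5% CO₂. Viable parasites were counted in a Neubauer chamber by motility. Inhibition was calculated relative to untreated cultures, and IC50 was derived by non-linear regression.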

[2] = Cytotoxicity against mouse J774 cells assessed as cell viability after 72 hrs by Alamar Blue assay; format: cell-based
Method in brief: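 J774 macrophages were plated at 5 × 10⁴ cells/mL in RPMI + 10% FBS with gentamycin and grown 24 h at 37 °C, 5% CO₂. Compounds in DMSO (final <1%) were added at six concentrations (0.41–100 µM) in triplicate for 72 h. Viability was read by AlamarBlue at 570/600 nm after 6 h. CC50 came from three independent experiments, with gentian violet as positive control.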

[3] = Selectivity index, ratio of CC50 for mouse J774 cells to IC50 for bloodstream trypomastigote stage of Trypanosoma cruzi Y
[4] = molecular target: Cruzipain (Trypanosoma cruzi) (UniProt P25779); experiment: Competitive inhibition of Trypanosoma cruzi Cruzain using Z-FR-AMC as substrate at 100 uM preincubated for 10 mins followed by substrate addition measured every 12 secs for 5 mins by fluorescence assay relative to control
Chain of Cruzipain (Trypanosoma cruzi) (P25779 123-467 limits assumed): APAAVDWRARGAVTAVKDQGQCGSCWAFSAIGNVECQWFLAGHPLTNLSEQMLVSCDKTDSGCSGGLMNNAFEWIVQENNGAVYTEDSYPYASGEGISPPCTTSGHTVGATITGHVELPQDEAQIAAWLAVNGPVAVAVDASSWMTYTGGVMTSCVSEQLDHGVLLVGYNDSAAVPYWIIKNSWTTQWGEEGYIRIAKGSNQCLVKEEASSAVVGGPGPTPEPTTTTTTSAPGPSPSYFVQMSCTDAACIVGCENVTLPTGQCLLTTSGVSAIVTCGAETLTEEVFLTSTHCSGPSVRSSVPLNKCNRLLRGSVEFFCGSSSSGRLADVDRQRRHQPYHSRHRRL

Leishmania = experiment: Antiparasitic activity against Leishmania; format: functional
Trypanosoma cruzi [5] = experiment: Antichagasic activity against Trypanosoma cruzi; format: functional
Trypanosoma cruzi [6] = experiment: Antiparasitic activity against amastigote stage of Trypanosoma cruzi Y in BALB/c mouse macrophages assessed as decrease in number of infected cells at 50 uM incubated for 6 hrs by Giemsa staining-based optical microscopic analysis; format: functional, organism-based
Method in brief: (§1)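 Thioglycolate-elicited peritoneal macrophages from BALB/c mice, 2 × 10⁵ cells/well on coverslips in RPMI + 10% FBS for 24 h, then infected with Y strain trypomastigotes (10 per macrophage) for 2 h. Free parasites washed off. Compounds added at 50 µM for 6 h, medium replaced, 3 days further culture. Methanol fixation, Giemsa staining, 100 cells counted per slide. Triplicate, two independent experiments.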

Trypanosoma cruzi [7] = experiment: Antiparasitic activity against amastigote stage of Trypanosoma cruzi Y in BALB/c mouse macrophages assessed as decrease in number of intracellular amastigotes at 50 uM incubated for 6 hrs by Giemsa staining-based optical microscopic analysis; format: functional, organism-based; method in brief: as §1
Trypanosoma cruzi [8] = experiment: Antiparasitic activity against amastigote stage of Trypanosoma cruzi Y in BALB/c mouse macrophages assessed as decrease in number of intracellular amastigotes incubated for 6 hrs by Giemsa staining-based optical microscopic analysis; format: functional, organism-based
Method in brief: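 Peritoneal BALB/c macrophages (thioglycolate-elicited) were infected with Y strain trypomastigotes at 10:1 for 2 h and washed. Compounds at five concentrations (1–50 µM) were applied for 6 h, followed by fresh medium and 3 days of culture. Amastigotes per 100 macrophages were counted after Giemsa staining.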

Trypanosoma cruzi [9] = experiment: Antiparasitic activity against bloodstream trypomastigote stage of Trypanosoma cruzi Y infected in BALB/c mouse assessed as reduction of parasitemia at 100 mg/kg, po qd administered for 5 days measured on day 10 post infection relative to vehicle-treated control; format: functional; set-up: scale not given: the % may be the effect or the level left
Method in brief: (§2)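 Female BALB/c mice (6 per group, randomized) were infected with 10⁴ Y strain trypomastigotes. They were dosed orally at 100 mg/kg once daily for 5 days starting day 5 post-infection. Parasitemia was counted as trypomastigotes in fresh blood. Reduction = (vehicle mean − treated mean)/vehicle mean × 100%.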

Trypanosoma cruzi [10] = experiment: Antiparasitic activity against bloodstream trypomastigote stage of Trypanosoma cruzi Y infected in BALB/c mouse assessed as reduction of parasitemia at 100 mg/kg, po qd administered for 5 days measured on day 12 post infection relative to vehicle-treated control; format: functional; set-up: scale not given: the % may be the effect or the level left; method in brief: as §2
Trypanosoma cruzi [11] = experiment: Antiparasitic activity against bloodstream trypomastigote stage of Trypanosoma cruzi Y infected in BALB/c mouse assessed as increase in survival rate by measuring mortality at 100 mg/kg, po qd administered for 5 days measured until 30 days; format: functional, organism-based
Method in brief: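 Female BALB/c mice (6 per group) were infected with 10⁴ Y strain trypomastigotes. From day 5 post-infection they received 100 mg/kg orally once daily for 5 days. Controls were vehicle (untreated infected) and benznidazole 100 mg/kg. Survival was followed for 30 days after infection in one experiment.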

Trypanosoma cruzi [12] = experiment: Potency index, ratio of benznidazole IC50 to compound IC50 for bloodstream trypomastigote stage of Trypanosoma cruzi Y; format: functional
Trypanosoma cruzi [13] = experiment: Potency index, ratio of benznidazole IC50 to compound IC50 for amastigote stage of Trypanosoma cruzi Y in BALB/c mouse macrophages; format: functional
Mus musculus = experiment: Toxicity in BALB/c mouse infected with bloodstream trypomastigote stage of Trypanosoma cruzi Y assessed as body weight loss at 100 mg/kg, po qd administered for 5 days; format: organism-based; conditions: in vivo, 120 h

SMILES	IC50 (Trypanosoma cruzi [1])	CC50 at 72 h [2]	Ratio CC50/IC50 [3]	inhibition [4]	other results
C/C(=N\N=C1/NC(=O)C(C(C)C)S1)c1ccc(Cl)c(Cl)c1 (centres undefined)	16.9 µM	> 100 µM	>5.9	49%	–
C/C(=N\N=C1\SCC(=O)N1c1ccccc1)c1ccc(Cl)c(Cl)c1	> 50 µM	> 100 µM	–	43%	–
C/C(=N\NC(=S)Nc1ccccc1)c1ccc(Cl)c(Cl)c1	> 50 µM	> 100 µM	–	0%	–
C/C(=N\N=C1/NC(=O)C(c2ccccc2)S1)c1ccc(Cl)c(Cl)c1 (centres undefined)	> 50 µM	96.9 µM	–	61%	–
O=C(N[C@@H](Cn1ccnc1)c1ccc(-c2ccc(F)cc2)cc1F)c1ccc(-c2nnc(-c3ccccc3)o2)cc1	–	–	–	–	Activity (Leishmania): 89%; Activity (Trypanosoma cruzi [5]): 100%
C/C(=N\N=C1/NC(=O)C(C)S1)c1ccc(Cl)c(Cl)c1 (centres undefined)	49.5 µM	> 100 µM	>2	49%	–
C/C(=N\N=C1\SC(C(C)C)C(=O)N1c1ccccc1)c1ccc(Cl)c(Cl)c1 (centres undefined)	1.7 µM	> 100 µM	>58	23%	Activity (Trypanosoma cruzi [6]): Active; Activity (Trypanosoma cruzi [7]): Active; IC50 (Trypanosoma cruzi [8]): 3.1 µM; Activity (Trypanosoma cruzi [9]): 86.7%; Activity (Trypanosoma cruzi [10]): 97.1%; Activity (Trypanosoma cruzi [11]): Active; Ratio IC50 (Trypanosoma cruzi [12]): 6; Ratio IC50 (Trypanosoma cruzi [13]): 4; Activity (Mus musculus): Non-toxic
CN(C)c1ccc(C(=C2C=CC(=[N+](C)C)C=C2)c2ccc(N(C)C)cc2)cc1 [GENTIAN VIOLET]	–	0.45 µM	–	–	–
C/C(=N\N=C1\SC(C)C(=O)N1c1ccccc1)c1ccc(Cl)c(Cl)c1 (centres undefined)	4.2 µM	26.1 µM	6	43%	Activity (Trypanosoma cruzi [6]): Active; Activity (Trypanosoma cruzi [7]): Active; IC50 (Trypanosoma cruzi [8]): 5.9 µM; Ratio IC50 (Trypanosoma cruzi [12]): 2; Ratio IC50 (Trypanosoma cruzi [13]): 2
C/C(=N\N=C(\N)S)c1ccc(Cl)c(Cl)c1	7.1 µM	13.4 µM	1.7	85%	–
C/C(=N\N=C1\SC(c2ccccc2)C(=O)N1c1ccccc1)c1ccc(Cl)c(Cl)c1 (centres undefined)	17.7 µM	27.1 µM	1.5	27%	–
C/C(=N\N=C1\SC(c2ccccc2)C(=O)N1C)c1ccc(Cl)c(Cl)c1 (centres undefined)	41.5 µM	97.6 µM	–	29%	–
CCC1S/C(=N/N=C(\C)c2ccc(Cl)c(Cl)c2)N(C)C1=O (centres undefined)	48.5 µM	> 100 µM	>2	20%	–
CCC1S/C(=N/N=C(\C)c2ccc(Cl)c(Cl)c2)NC1=O (centres undefined)	> 50 µM	76.7 µM	–	49%	–
CCC1S/C(=N/N=C(\C)c2ccc(Cl)c(Cl)c2)N(c2ccccc2)C1=O (centres undefined)	2.9 µM	23.3 µM	8	24%	Activity (Trypanosoma cruzi [6]): Active; Activity (Trypanosoma cruzi [7]): Active; IC50 (Trypanosoma cruzi [8]): 3.2 µM; Ratio IC50 (Trypanosoma cruzi [12]): 3; Ratio IC50 (Trypanosoma cruzi [13]): 4
C/C(=N\N=C1\SC(C)C(=O)N1C)c1ccc(Cl)c(Cl)c1 (centres undefined)	> 50 µM	> 100 µM	–	32%	–
C/C(=N\N=C1/NC(=O)CS1)c1ccc(Cl)c(Cl)c1	> 50 µM	76.5 µM	–	54%	–
O=C(N[C@@H](Cn1ccnc1)c1ccc(Cl)cc1Cl)c1ccc(-c2nnc(-c3ccccc3)o2)cc1	–	–	–	–	Activity (Leishmania): 60%
C/C(=N\N=C1\SCC(=O)N1C)c1ccc(Cl)c(Cl)c1	> 50 µM	> 100 µM	–	0%	–
O=C(Cn1ccnc1[N+](=O)[O-])NCc1ccccc1 [BENZNIDAZOLE]	10.6 µM	> 100 µM	>9.4	–	Activity (Trypanosoma cruzi [6]): Active; Activity (Trypanosoma cruzi [7]): Active; Activity (Trypanosoma cruzi [9]): >99%; Activity (Trypanosoma cruzi [10]): >99%; Activity (Trypanosoma cruzi [11]): Active; Activity (Mus musculus): Non-toxic
C/C(=N\N=C1\SC(C(C)C)C(=O)N1C)c1ccc(Cl)c(Cl)c1 (centres undefined)	> 50 µM	> 100 µM	–	38%	–
CNC(=S)N/N=C(\C)c1ccc(Cl)c(Cl)c1	11.2 µM	> 100 µM	–	28%	–
